Data from publication PMC5783296 (SLAS discovery : advancing life sciences R & D, 2017).
Where a name gives a salt, the structure may show the parent alone.

What was measured:
[1] = target: T1, interaction between NHP2L1 and U4 5′SL (Homo sapiens, UniProt P55769); test: TR-FRET HTS assay of NHP2L1-U4 interaction; type: binding; details: for potency in dose response screening (IC50 ranking): dose responsive analysis, ten 1:3 dilutions, TR-FRET; for disruption of the interaction of U4 and NHP2L1: TR-FRET dose response, camptothecin derivatives
T1 sequence (P55769 1-128): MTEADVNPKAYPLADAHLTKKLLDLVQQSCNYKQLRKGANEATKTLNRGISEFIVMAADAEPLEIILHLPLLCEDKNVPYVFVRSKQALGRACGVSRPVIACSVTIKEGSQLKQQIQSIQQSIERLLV

U4 5′ SL [2] = test: Surface plasmon resonance, immobilized U4 5′SL; type: binding; details: max 50μM, OneStep gradient injection, 20° C
[3] = tested on: pre-mRNA splicing (pTN23 reporter) in HEK293 cells; test: pTN23 splicing reporter assay; type: cell-based, Human; details: HEK293, topotecan 250nM, 24 hours
NHP2L1 U4 complex [4] = target: T2, NHP2L1 U4 complex (Homo sapiens, UniProt P55769); test: Electrophoretic gel mobility shift assay; type: binding; details: topotecan 0.2, 2, 20, 200 μM
T2 sequence (P55769 1-128): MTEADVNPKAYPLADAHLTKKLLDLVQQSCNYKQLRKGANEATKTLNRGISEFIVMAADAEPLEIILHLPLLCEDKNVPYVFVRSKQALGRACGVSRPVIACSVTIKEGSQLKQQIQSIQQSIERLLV
Outline: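 Recombinant NHP2L1 (E. coli BL21(DE3), Ni-chelate then gel filtration) plus biotinylated U4 5′SL, ±test compound, 45 min at room temperature in 20 mM Tris-HCl pH 7.6, 150 mM NaCl, 0.1% Triton X-100, 2 mM DTT, 0.5 g/L tRNA. Run on 6% retardation gel, 0.5× TBE, 100 V, 60 min, then nylon transfer and chemiluminescent detection. Shifted band quantified by densitometry as % of complex without compound.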

NHP2L1 U4 complex [5] = target: T2, NHP2L1 U4 complex; test: NMR of NHP2L1-U4 complex with topotecan; type: binding
Outline: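 15N-labelled NHP2L1 was premixed 1:1 with unlabelled U4 5′SL in pH 5.0 phosphate buffer (100 mM NaCl, 10% D2O, 2% DMSO-d6), with backbone assigned from HNCA/HNCACB. Chemical shift perturbations were read from 2D [15N,1H] HSQC/TROSY at 64 scans, and at 400 scans for the 1:1:20 TROSY.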

NHP2L1 protein = target: T3, NHP2L1 protein (Homo sapiens, UniProt P55769); test: Surface plasmon resonance, immobilized NHP2L1; type: binding; details: max 50μM, OneStep gradient injection, 20° C
T3 sequence (P55769 1-128): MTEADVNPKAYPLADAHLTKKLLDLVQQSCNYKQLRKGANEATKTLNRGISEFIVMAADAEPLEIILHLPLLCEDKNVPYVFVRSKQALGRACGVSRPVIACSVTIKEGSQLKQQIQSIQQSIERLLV

U4 5′ SL [6] = test: 1D NMR titration of U4 5′SL; type: binding; details: U4:topotecan 1:0 to 1:10
Outline: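 Solution NMR at pH 5.0 (100 mM NaCl, 100 mM sodium phosphate, 10% D2O, 2% DMSO-d6). U4 5′SL at 100 μM with increasing test compound, monitored by 1D and 2D [1H,1H] TOCSY (60 ms mixing) and NOESY (100 ms mixing) spectra.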

[7] = target: T4, NHP2L1 (15.5K), His-tagged (UniProt P55769 1-128); test: TR-FRET
T4 sequence: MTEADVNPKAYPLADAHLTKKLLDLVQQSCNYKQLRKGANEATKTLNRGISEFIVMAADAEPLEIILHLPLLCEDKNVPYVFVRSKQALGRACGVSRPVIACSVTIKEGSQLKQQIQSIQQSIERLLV

## CC[C@@]1(O)C(=O)OCc2c1cc1n(c2=O)Cc2cc3cc(O)ccc3nc2-1 [10-OH-(S)-camptothecin]
[1]
  potency in dose response screening (IC50 ranking): among the most potent inhibitors

## CC[C@@]1(O)C(=O)OCc2c1cc1n(c2=O)Cc2cc3c(CNC)c(O)ccc3nc2-1 [N-demethyl-topotecan, N-Desmethyl topotecan]
[1]
  disruption of the interaction of U4 and NHP2L1: able to disrupt the interaction of U4 and NHP2L1

## CCc1c2c(nc3ccc(O)cc13)-c1cc3c(c(=O)n1C2)COC(=O)[C@]3(O)CC [SN-38]
[1]
  disruption of the interaction of U4 and NHP2L1: able to disrupt the interaction of U4 and NHP2L1
  potency in dose response screening (IC50 ranking): among the most potent inhibitors

## CC[C@@]1(O)C(=O)OCc2c1cc1n(c2=O)Cc2cc3ccccc3nc2-1 [camptothecin, (S)-camptothecin]
[1]
  disruption of the interaction of U4 and NHP2L1: less effective at disrupting the NHP2L1 and U4 interaction

## CCc1c2c(nc3ccc(OC(=O)N4CCC(N5CCCCC5)CC4)cc13)-c1cc3c(c(=O)n1C2)COC(=O)[C@]3(O)CC [irinotecan]
[1]
  disruption of the interaction of U4 and NHP2L1: less effective at disrupting the NHP2L1 and U4 interaction

## CC[C@@]1(O)C(=O)OCc2c1cc1n(c2=O)Cc2cc3c(CN(C)C)c(O)ccc3nc2-1 [topotecan hydrochloride]
[1]; read-out: percentage of inhibition in primary screening
  inhibition at 15 µM: 81.6%

## CC[C@@]1(O)C(=O)OCc2c1cc1n(c2=O)Cc2cc3c(CN(C)C)c(O)ccc3nc2-1 [topotecan, Topotecan]
U4 5′ SL [2]
  binding to U4 by SPR: binds to U4 in a time-dependent manner
[3]; p<0.001
  splicing efficiency (ratio of luciferase to β-galactosidase activities): significantly decreased splicing efficiency
[3]; p=0.4
  β-galactosidase activities: without changing significantly β–galactosidase activities
NHP2L1 U4 complex [4]
  inhibition of NHP2L1-U4 5′SL shift: greater inhibition with increasing concentrations
NHP2L1 U4 complex [5]; 1D spectrum of complex
  direct binding to NHP2L1-U4 complex by 1D NMR: able to directly bind to the NHP2L1-U4 complex
NHP2L1 U4 complex [5]; NHP2L1:U4:topotecan 1:1:20 (2mM topotecan)
  displacement of NHP2L1 from U4 by 2D NMR: displaces NHP2L1 from U4 only at high concentrations
NHP2L1 protein
  binding to NHP2L1 by SPR: markedly less binding to NHP2L1
[1]
  disruption of the interaction of U4 and NHP2L1: able to disrupt the interaction of U4 and NHP2L1
  potency in dose response screening (IC50 ranking): among the most potent inhibitors
U4 5′ SL [6]
  binding to U4 5′ SL by 1D NMR: binding of topotecan to U4 5′ SL was confirmed

## AUCGUAGCCAAUGAGGUUUAUCCGAGGCGCGAU (structured_RNA) [Cy5-U4 5'SL]
[7]
  Kd: 680 pM
